Measured values collected from several papers.
Protocols differ between the studies behind these lines.
ALOX5: Polyunsaturated fatty acid 5-lipoxygenase (ALOX5, Homo sapiens, UniProt P09917)
HDAC8: Histone deacetylase 8 (HDAC8, Homo sapiens, UniProt Q9BY41)
HTR1D: 5-hydroxytryptamine receptor 1D (HTR1D, Homo sapiens, UniProt P28221)
TACR2: Substance-K receptor (TACR2, Homo sapiens, UniProt P21452)

With `CCn1ccc(=S)c(O)c1C` the inhibition was over 70% (ALOX5; enzyme activity, inhibitor, fluorescence; 1 mM).
With `O=c1c(O[C@@H]2O[C@H](CO)[C@@H](O)[C@H](O)[C@H]2O)c(-c2ccc(O)cc2)oc2cc(O)cc(O)c12` the inhibition was 14.8% (HDAC8; enzyme activity, inhibitor; 10 µM).
`Oc1cccc(Nc2nc(-c3ccc(F)cc3F)cs2)c1` has an inhibition of 14.2% (Mu-type opioid receptor (OPRM1, Homo sapiens, UniProt P35372); ligand displacement; 10 µM).
`CCOC(=O)C1=C(C)NC(c2ccccc2)=C(C(=O)OCc2ccccc2)C1C#Cc1ccccc1` (stereo not shown) has an inhibition of 32% (Adenosine receptor A3 (Mus musculus, UniProt Q61618); ligand displacement, radioligand; 10 µM, cell membranes).
With `CCN1CCN(Cc2ccc(NC(=O)c3ccc(C)c(/C=C/c4cnc5[nH]ccc5c4OC)c3)cc2C(F)(F)F)CC1` the inhibition was -0.65% (Mitogen-activated protein kinase kinase kinase 4 (MAP3K4, Homo sapiens, UniProt Q9Y6R4); target engagement in cells, inhibitor, chemoproteomics; A-375; 50 nM).
With `CC(=O)O[C@@H]1c2c(ccc3ccc(=O)oc23)OC(C)(C)[C@@H]1OC(=O)C1(C)OC1C` (stereo partly shown) the inhibition was 43.5% (HDAC8; enzyme activity, inhibitor; 10 µM).
For `CCCNc1nc2ccccc2n1Cc1ccc(Cl)cc1`, the inhibition was -20.3% (HTR1D; cell-free assay; 10 µM).
`CC1(C)CC[C@]2(C)CC[C@]3(C)C(=CC[C@@H]4[C@@]5(C)CC[C@H](O)C(C)(C)[C@@H]5CC[C@]43C)[C@@H]2C1` gave an inhibition of 34.9% (HDAC8; enzyme activity, inhibitor; 10 µM).
With `O=C(c1ccc(Cl)cc1)N(Cc1ccccc1)C1CCCCC1` the inhibition was 15% (TACR2; cell-free assay; 10 µM).
`O=c1cc(-c2ccc(O)c(O)c2)oc2cc(O)cc(O)c12` gave an inhibition of 67.2% (HDAC8; enzyme activity, inhibitor; 10 µM).
For `COc1cc2c3c(c1OC)-c1cc4c(cc1CC3N(C)CC2c1ccccc1)OCO4` (stereo not shown), the inhibition was under 50% (HTR1D; ligand displacement, radioligand; 10 µM).
The inhibition of `C/C=C(/C)C(=O)O[C@@H]1[C@H](OC(C)=O)c2c(ccc3ccc(=O)oc23)OC1(C)C` is reported as 40.9% (HDAC8; enzyme activity, inhibitor; 10 µM).
`COc1ccc(Cc2nnc(NS(=O)(=O)c3cccc4ccccc34)s2)cc1` has an inhibition of 59% (Glutathione hydrolase 1 proenzyme (Homo sapiens, UniProt P19440); enzyme activity in cells, inhibitor; NIH3T3; 100 µM).
`Cc1occ(O)c(=O)c1C(=O)O` gave an inhibition of over 70% (ALOX5; enzyme activity, inhibitor, fluorescence; 1 mM).
For `COc1cc(NC(C)=O)c(Cl)cc1C(=O)Nc1nccs1`, the inhibition was 20% (TACR2; cell-free assay; 10 µM).
With `CCN(CC)c1ccc(C2Nc3ccc(C(=O)c4ccccc4)cc3NC3=C2C(=O)CC(C)(C)C3)cc1` (stereo not shown) the inhibition was 25% (HTR1D; ligand displacement, radioligand; 10 µM).
